A word on the IC50: it is the concentration that inhibits the measured activity by half. A word on the half-life: it is how long it takes for the measured level to halve.

Molecules are shown by their SMILES. Counter-ions that a name gives are not always drawn. The source made the active and inactive calls. No cut-off for these calls is given here.

From ChEMBL document CHEMBL4732040, “Irreversible inhibition of BoNT/A protease: proximity-driven reactivity contingent upon a bifunctional approach” (RSC Med Chem, 2021) come the findings set out here.

Data set [1] addresses Botulinum neurotoxin type A (Clostridium botulinum) (UniProt P0DPI0). The data set is described as follows: Irreversible inhibition of Clostridium botulinum BoNT/A light chain (1 to 425 residues) assessed as ratio of Kinact/Ki using SNAPtide flp6 as substrate inhibited for 1 hr by FRET assay.
In a further data set the target is Collagenase 3 (Homo sapiens, UniProt P45452). Put plainly: Inhibition of MMP-13 (unknown origin) at 25 uM using TQ3-GABA-Pro-Cha-Abu-Smc-His-Ala-Dab(6'-TAMRA)-Ala-Lys-NH2 as substrate bu fluorometric analysis. Summed up:
(§1)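 Residual activity of each MMP in the panel was measured in the presence of compound at 25 μM.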

Another data set addresses T1, Interstitial collagenase (Homo sapiens, UniProt P03956).
T1 sequence (P03956 whole entry): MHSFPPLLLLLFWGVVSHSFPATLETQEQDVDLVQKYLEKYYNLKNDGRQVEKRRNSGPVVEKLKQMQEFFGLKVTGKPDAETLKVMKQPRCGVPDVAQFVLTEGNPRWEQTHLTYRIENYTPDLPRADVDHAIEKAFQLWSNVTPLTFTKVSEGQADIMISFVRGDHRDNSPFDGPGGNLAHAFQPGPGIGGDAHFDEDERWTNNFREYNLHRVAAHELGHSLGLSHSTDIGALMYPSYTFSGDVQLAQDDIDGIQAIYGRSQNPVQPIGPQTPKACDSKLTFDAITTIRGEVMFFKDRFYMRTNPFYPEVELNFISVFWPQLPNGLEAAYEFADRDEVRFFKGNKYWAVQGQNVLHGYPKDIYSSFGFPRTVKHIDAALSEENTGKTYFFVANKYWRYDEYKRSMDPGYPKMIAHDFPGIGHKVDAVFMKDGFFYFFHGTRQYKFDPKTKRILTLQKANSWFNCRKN
Put plainly: Inhibition of MMP-1 (unknown origin) at 25 uM using TQ3-GABA-Pro-Cha-Abu-Smc-His-Ala-Dab(6'-TAMRA)-Ala-Lys-NH2 as substrate bu fluorometric analysis. In outline:
as §1

Another data set deals with Stromelysin-1 (Homo sapiens, UniProt P08254). The data set is described as follows: Inhibition of MMP-3 (unknown origin) at 25 uM using TQ3-GABA-Pro-Cha-Abu-Smc-His-Ala-Dab(6'-TAMRA)-Ala-Lys-NH2 as substrate bu fluorometric analysis. In outline: as §1
Sequence of Stromelysin-1 (P08254 whole entry): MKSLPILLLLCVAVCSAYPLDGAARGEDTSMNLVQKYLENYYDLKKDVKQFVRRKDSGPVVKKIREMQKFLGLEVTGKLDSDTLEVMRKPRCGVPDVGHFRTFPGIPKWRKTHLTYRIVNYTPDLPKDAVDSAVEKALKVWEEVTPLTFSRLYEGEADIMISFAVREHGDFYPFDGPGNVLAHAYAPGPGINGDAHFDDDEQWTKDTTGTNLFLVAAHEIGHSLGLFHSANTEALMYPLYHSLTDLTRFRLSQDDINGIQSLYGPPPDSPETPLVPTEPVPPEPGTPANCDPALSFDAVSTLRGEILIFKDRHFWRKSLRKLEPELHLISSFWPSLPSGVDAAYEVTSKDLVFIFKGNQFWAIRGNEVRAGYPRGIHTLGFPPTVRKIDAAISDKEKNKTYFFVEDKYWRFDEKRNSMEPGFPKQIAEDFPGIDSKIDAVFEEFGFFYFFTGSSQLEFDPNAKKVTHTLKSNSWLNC
Data set [2] addresses T2, Matrix metalloproteinase-19 (Homo sapiens, UniProt Q99542).
T2 sequence (Q99542 whole entry): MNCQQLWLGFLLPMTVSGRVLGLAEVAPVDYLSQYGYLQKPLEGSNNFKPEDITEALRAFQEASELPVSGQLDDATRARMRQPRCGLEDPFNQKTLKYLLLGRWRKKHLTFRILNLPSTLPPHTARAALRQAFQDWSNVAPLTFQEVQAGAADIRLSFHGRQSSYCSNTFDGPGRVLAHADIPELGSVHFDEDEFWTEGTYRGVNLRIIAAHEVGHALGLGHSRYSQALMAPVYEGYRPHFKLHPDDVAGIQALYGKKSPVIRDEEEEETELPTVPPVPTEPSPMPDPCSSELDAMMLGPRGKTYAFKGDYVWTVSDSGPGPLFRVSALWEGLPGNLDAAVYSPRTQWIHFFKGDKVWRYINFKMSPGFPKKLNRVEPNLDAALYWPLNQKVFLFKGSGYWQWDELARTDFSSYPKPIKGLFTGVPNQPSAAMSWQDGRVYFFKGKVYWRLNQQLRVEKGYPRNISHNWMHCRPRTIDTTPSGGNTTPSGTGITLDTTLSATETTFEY
Put plainly: Inhibition of MMP-19 (unknown origin) at 25 uM using TQ3-GABA-Pro-Cha-Abu-Smc-His-Ala-Dab(6'-TAMRA)-Ala-Lys-NH2 as substrate bu fluorometric analysis. Summed up: as §1

For another data set, the target named is Neutrophil collagenase (Homo sapiens, UniProt P22894). Put plainly: Inhibition of MMP-8 (unknown origin) at 25 uM using TQ3-GABA-Pro-Cha-Abu-Smc-His-Ala-Dab(6'-TAMRA)-Ala-Lys-NH2 as substrate bu fluorometric analysis. Summed up:
as §1

Another data set has as its target T3, Matrilysin (Homo sapiens, UniProt P09237).
T3 sequence (P09237 whole entry): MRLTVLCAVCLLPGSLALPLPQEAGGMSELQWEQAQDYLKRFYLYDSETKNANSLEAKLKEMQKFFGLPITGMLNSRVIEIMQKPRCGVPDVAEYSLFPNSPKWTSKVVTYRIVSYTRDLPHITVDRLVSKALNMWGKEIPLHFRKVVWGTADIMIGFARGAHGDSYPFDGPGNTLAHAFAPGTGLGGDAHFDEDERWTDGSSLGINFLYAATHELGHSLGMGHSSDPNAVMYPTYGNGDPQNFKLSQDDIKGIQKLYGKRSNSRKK
The data set is described as follows: Inhibition of MMP-7 (unknown origin) at 25 uM using TQ3-GABA-Pro-Cha-Abu-Smc-His-Ala-Dab(6'-TAMRA)-Ala-Lys-NH2 as substrate bu fluorometric analysis. Summed up: as §1

A short description of data set [3]: GSH reactivity assessed as pseudo first order rate constant at 1 mM in presence of glutathione. The format is physicochemical. As to conditions: 1000 µM.
Data set [4] concerns the target Macrophage metalloelastase (Homo sapiens, UniProt P39900). Put plainly: Inhibition of MMP-12 (unknown origin) at 25 uM using TQ3-GABA-Pro-Cha-Abu-Smc-His-Ala-Dab(6'-TAMRA)-Ala-Lys-NH2 as substrate bu fluorometric analysis. Summed up:
as §1

In data set [5] the target is Matrix metalloproteinase-14 (Homo sapiens, UniProt P50281). Put plainly: Inhibition of MMP-14 (unknown origin) at 25 uM using TQ3-GABA-Pro-Cha-Abu-Smc-His-Ala-Dab(6'-TAMRA)-Ala-Lys-NH2 as substrate bu fluorometric analysis. In outline: as §1
Data set [6] deals with 72 kDa type IV collagenase (Homo sapiens, UniProt P08253). The data set is described as follows: Inhibition of MMP-2 (unknown origin) at 25 uM using TQ3-GABA-Pro-Cha-Abu-Smc-His-Ala-Dab(6'-TAMRA)-Ala-Lys-NH2 as substrate bu fluorometric analysis. In outline:
as §1

Data set [7] addresses Botulinum neurotoxin type A (Clostridium botulinum) (UniProt P0DPI0). Put plainly: Time dependent inhibition of Clostridium botulinum BoNT/A light chain (1 to 425 residues) using SNAPtide flp6 as substrate by FRET assay. As to conditions: dose 100.0 µM, time hrs <=8.
For another data set, the system named is HEK293. The data set is described as follows: Cytotoxicity against human HEK293 cells assessed as reduction in cell viability incubated for 24 hrs by MTT assay. The format is cell-based. As to conditions: for Activity: human, hek293, 24 h, time 24 hrs. In outline:
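HEK293 cells were exposed to compound for 24 h before viability read-out. The paper reports n = 3, with error bars as SD.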
(In general: Tetrazolium dyes change colour on reduction, which living cells bring about.)

Data set [8] can be described thus: GSH reactivity assessed as half life at 1 mM in presence of glutathione. The format is physicochemical.

Sequence of Botulinum neurotoxin type A (Clostridium botulinum) (P0DPI0 2-448 limits assumed): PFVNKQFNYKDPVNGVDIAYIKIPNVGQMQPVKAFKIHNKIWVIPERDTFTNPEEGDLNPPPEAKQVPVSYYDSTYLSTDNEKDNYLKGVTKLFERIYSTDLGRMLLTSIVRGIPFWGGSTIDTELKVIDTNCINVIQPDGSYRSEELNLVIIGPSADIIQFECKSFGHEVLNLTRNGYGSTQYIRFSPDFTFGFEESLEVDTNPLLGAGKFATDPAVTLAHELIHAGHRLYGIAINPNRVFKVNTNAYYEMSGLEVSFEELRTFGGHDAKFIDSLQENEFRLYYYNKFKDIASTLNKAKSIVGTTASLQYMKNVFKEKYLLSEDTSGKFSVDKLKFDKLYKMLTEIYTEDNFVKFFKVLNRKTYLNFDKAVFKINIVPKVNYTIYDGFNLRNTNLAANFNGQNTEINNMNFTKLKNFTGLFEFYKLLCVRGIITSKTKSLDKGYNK
Sequence of 72 kDa type IV collagenase (P08253 whole entry): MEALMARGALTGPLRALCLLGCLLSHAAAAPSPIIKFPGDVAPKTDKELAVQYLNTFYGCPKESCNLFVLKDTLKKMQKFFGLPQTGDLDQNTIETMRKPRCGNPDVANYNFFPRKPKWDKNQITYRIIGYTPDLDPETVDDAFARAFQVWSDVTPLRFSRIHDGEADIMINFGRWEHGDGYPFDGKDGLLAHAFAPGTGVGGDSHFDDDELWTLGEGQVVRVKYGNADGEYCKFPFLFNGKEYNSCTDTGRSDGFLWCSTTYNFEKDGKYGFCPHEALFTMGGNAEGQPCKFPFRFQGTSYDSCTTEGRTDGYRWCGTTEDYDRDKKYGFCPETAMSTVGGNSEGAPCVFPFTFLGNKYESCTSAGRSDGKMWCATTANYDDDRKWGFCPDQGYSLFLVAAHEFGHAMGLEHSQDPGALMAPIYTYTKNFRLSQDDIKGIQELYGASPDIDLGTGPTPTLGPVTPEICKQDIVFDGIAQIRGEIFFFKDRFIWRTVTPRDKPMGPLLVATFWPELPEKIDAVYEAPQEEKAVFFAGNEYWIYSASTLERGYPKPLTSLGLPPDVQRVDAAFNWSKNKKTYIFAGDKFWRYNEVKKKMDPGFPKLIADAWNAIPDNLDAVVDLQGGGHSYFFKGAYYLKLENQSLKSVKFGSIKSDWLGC
Sequence of Macrophage metalloelastase (P39900 whole entry): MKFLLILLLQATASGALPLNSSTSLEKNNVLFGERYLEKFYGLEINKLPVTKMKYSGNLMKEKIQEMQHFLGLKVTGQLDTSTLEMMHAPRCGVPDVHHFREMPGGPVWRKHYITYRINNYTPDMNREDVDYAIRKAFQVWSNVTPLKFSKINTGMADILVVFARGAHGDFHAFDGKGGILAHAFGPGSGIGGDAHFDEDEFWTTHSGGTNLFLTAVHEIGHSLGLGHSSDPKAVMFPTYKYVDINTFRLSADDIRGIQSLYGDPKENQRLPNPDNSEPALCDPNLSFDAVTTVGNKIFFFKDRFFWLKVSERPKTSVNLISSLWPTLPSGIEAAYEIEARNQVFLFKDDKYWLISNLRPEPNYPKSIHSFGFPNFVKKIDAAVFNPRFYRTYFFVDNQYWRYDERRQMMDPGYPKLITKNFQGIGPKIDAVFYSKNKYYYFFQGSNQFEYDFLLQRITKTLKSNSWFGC
Sequence of Neutrophil collagenase (P22894 whole entry): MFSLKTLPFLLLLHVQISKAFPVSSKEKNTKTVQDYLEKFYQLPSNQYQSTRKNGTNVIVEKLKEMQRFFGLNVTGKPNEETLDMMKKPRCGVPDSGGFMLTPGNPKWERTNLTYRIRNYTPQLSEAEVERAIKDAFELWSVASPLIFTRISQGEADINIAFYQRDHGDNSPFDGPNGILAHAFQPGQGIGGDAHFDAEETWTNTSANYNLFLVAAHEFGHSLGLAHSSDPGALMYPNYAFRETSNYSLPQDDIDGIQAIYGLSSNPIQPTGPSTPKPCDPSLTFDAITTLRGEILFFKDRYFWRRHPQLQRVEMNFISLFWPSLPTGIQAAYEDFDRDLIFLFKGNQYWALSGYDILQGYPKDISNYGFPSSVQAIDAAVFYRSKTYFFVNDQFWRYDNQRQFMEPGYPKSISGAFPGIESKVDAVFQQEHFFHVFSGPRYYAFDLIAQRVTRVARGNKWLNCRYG

Regarding `O=C(/C=C/c1ccc(Cl)cc1Cl)N(O)CCCCN1C(=O)C=CC1=O`, the Ratio in [1] was determined as 46.3 M⁻¹ s⁻¹.
Take `O=C(/C=C/c1ccc(Cl)cc1Cl)N(O)CCCN1C(=O)C=CC1=O`: the “inhibition (INH)” value (at Collagenase 3; against Interstitial collagenase; against Stromelysin-1; in data set [2]; against Neutrophil collagenase; against Matrilysin) was “Active” throughout. Besides, the “inhibition (INH)” value in data set [4], in data set [5] and in data set [6] was “Active” throughout. Also, the K in [3] was found to be 0.0023 min⁻¹.
Consider `O=C(/C=C/C(F)F)NCCCCN(O)C(=O)/C=C/c1ccc(Cl)cc1Cl`, for which the TDI result in data set [7] is “inactive”.
Turning to `O=C(CCl)NCCCCN(O)C(=O)/C=C/c1ccc(Cl)cc1Cl`, the TDI result in data set [7] is “inactive”.
Still for that read-out and setting: as for `C=C(F)C(=O)NCCCCN(O)C(=O)/C=C/c1ccc(Cl)cc1Cl`, the entry is “inactive”.
For the compound `O=C(/C=C/c1ccc(Cl)cc1Cl)N(O)CCCCCC1CO1` (stereo not drawn), the “inhibition (INH)” value (against Collagenase 3; on Interstitial collagenase; against Stromelysin-1; in data set [2]; against Neutrophil collagenase; against Matrilysin) was “Not Active” throughout. Moreover, the “inhibition (INH)” value in [4], in [5] and in data set [6] was “Not Active” throughout. Also, the K in data set [3] came out at 0.0012 min⁻¹.
Regarding `O=C(/C=C/C(F)F)NCCN(O)C(=O)/C=C/c1ccc(Cl)cc1Cl`, the TDI entry in [7] was “inactive”.
`O=C(/C=C/c1ccc(Cl)cc1Cl)NCCCCCC1CO1` (stereo not drawn): the TDI entry in data set [7] was “inactive”.
Still for that read-out and setting: as for `C=C(F)C(=O)NCCN(O)C(=O)/C=C/c1ccc(Cl)cc1Cl`, the entry is “inactive”.
Regarding `COC(=O)/C=C/C(=O)OC` [DIMETHYL FUMARATE], the K in data set [3] stood at 0.0589 min⁻¹.
Regarding `C=CC(=O)NCCCCN(O)C(=O)/C=C/c1ccc(Cl)cc1Cl`, in data set [7], the TDI entry was “inactive”.
Consider `C=CC(=O)NCCN(O)C(=O)/C=C/c1ccc(Cl)cc1Cl`, for which, in data set [7], the TDI entry is “inactive”.
As to `O=C(CI)NCCCN(O)C(=O)/C=C/c1ccc(Cl)cc1Cl`, the “inhibition (INH)” value (against Collagenase 3; on Interstitial collagenase; on Stromelysin-1; in data set [2]; at Neutrophil collagenase; against Matrilysin) was “Not Active” in each case. The “inhibition (INH)” value in data set [4], in [5] and in data set [6] was “Not Active” each time. In addition, the K in data set [3] was 0.0611 min⁻¹.
On to `C#CCCCN(O)C(=O)/C=C/c1ccc(Cl)cc1Cl`, for which the TDI result in data set [7] is “inactive”.
Take `C=CC(=O)NCCCCCN(O)C(=O)/C=C/c1ccc(Cl)cc1Cl`: the TDI entry in [7] was “inactive”.
On to `O=C(CCl)NCCCN(O)C(=O)/C=C/c1ccc(Cl)cc1Cl`, for which the TDI entry in data set [7] was “inactive”.
In the case of `O=C(CCl)NCCN(O)C(=O)/C=C/c1ccc(Cl)cc1Cl`, the TDI result in data set [7] was “inactive”.
For the compound `C=C(F)C(=O)NCCCN(O)C(=O)/C=C/c1ccc(Cl)cc1Cl`, the TDI result in data set [7] was “inactive”.
With `O=C(NCCN(O)C(=O)/C=C/c1ccc(Cl)cc1Cl)C(F)Cl` (stereo not drawn), in data set [7], the TDI entry was “inactive”.
Consider `C=CC(=O)NCCCN(O)C(=O)/C=C/c1ccc(Cl)cc1Cl`, for which the TDI entry in data set [7] is “inactive”.
`C#CCCN(O)C(=O)/C=C/c1ccc(Cl)cc1Cl`: the TDI result in data set [7] is “inactive”.
In the case of `O=C(/C=C/c1ccc(Cl)cc1Cl)NCCCN1C(=O)C=CC1=O`, the TDI result in data set [7] is “Active”. Further, the IC50 in the data set on HEK293 (Homo sapiens, HEK293, 24 h) is 6 µM.
As to `O=C(/C=C/C(F)F)NCCCN(O)C(=O)/C=C/c1ccc(Cl)cc1Cl`, the TDI result in data set [7] was “inactive”.
Same read-out and setting: as for `O=C(NCCCN(O)C(=O)/C=C/c1ccc(Cl)cc1Cl)C(F)Cl` (stereo not drawn), the entry is “inactive”.
With `N#CC1(NC(=O)CCCN(O)C(=O)/C=C/c2ccc(Cl)cc2Cl)CC1`, in data set [7], the TDI entry is “inactive”.
With `O=C(NCCCCN(O)C(=O)/C=C/c1ccc(Cl)cc1Cl)C(F)Cl` (stereo not drawn), the TDI result in data set [7] is “inactive”.
On to `C=CC(=O)NCCCCCCN(O)C(=O)/C=C/c1ccc(Cl)cc1Cl`, for which the TDI entry in [7] was “inactive”.
For the compound `CS(=O)(=O)SCCCCCCN(O)C(=O)/C=C/c1ccc(Cl)cc1Cl`, in [8], the half-life at 1000 µM was less than 5 min. For the same compound, the Ratio in data set [1] was 514 M⁻¹ s⁻¹.
For `O=C(CI)NCCCCN(O)C(=O)/C=C/c1ccc(Cl)cc1Cl`, in data set [1], the Ratio was found to be 12.4 M⁻¹ s⁻¹.
For `O=C(CBr)NCCN(O)C(=O)/C=C/c1ccc(Cl)cc1Cl`, in data set [7], the TDI result was “inactive”.
`O=C(CBr)NCCCN(O)C(=O)/C=C/c1ccc(Cl)cc1Cl`: the TDI result in data set [7] was “inactive”.
Turning to `O=C(/C=C/c1ccc(Cl)cc1Cl)N(O)CCCCCCC1CO1` (stereo not drawn), in [7], the TDI entry is “inactive”.
Consider `O=C(NCCN(O)C(=O)/C=C/c1ccc(Cl)cc1Cl)Oc1ccccc1`, for which the TDI result in data set [7] is “inactive”.
For the compound `O=C(CBr)NCCCCN(O)C(=O)/C=C/c1ccc(Cl)cc1Cl`, the TDI result in data set [7] was “inactive”.
On to `O=C(NCCCN(O)C(=O)/C=C/c1ccc(Cl)cc1Cl)Oc1ccccc1`, for which the TDI result in data set [7] is “inactive”.
For `C#CCN(O)C(=O)/C=C/c1ccc(Cl)cc1Cl`, the TDI entry in data set [7] was “inactive”.
For the compound `O=C(/C=C/c1ccc(Cl)cc1Cl)N(O)CCCN1C(=O)CCC1=O`, the inhibition result in data set [7] is “inactive”. For the same compound, the Activity entry with HEK293 is given as “Non-Toxic”.
In the case of `O=C(/C=C/c1ccc(Cl)cc1Cl)N(O)CCCCC1CO1` (stereo not drawn), the TDI result in data set [7] was “inactive”.
As to `CC(=O)NCCCN(O)C(=O)/C=C/c1ccc(Cl)cc1Cl`, the TDI entry in [7] was “inactive”. In addition, the Activity result with HEK293 is on record as “Non-Toxic”.
As for `C#CCCCCN(O)C(=O)/C=C/c1ccc(Cl)cc1Cl`, the TDI result in data set [7] is “inactive”.
In the case of `O=C(/C=C/c1ccc(Cl)cc1Cl)NCCCNC(=O)CI`, in [7], the TDI result was “Active”. The Activity entry in the data set with HEK293 is reported as “Toxic”.
